Active and inactive are the calls of the source. No cut-off for these calls is given here.
Key:
[1] = Inhibition of chymotrypsin-like activity of proteasome by fluorogenic assay; format: subcellular
Outline: (§1)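 Purified rabbit 20S proteasome; CT-L activity measured by fluorogenic assay. Compounds were first screened for % CT-L inhibition, then dose-response runs gave IC50.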

[2] = Inhibition of trypsin-like activity of proteasome by fluorogenic assay; format: subcellular
[3] = Inhibition of chymotrypsin-like activity of proteasome at 10 uM by fluorogenic assay; format: subcellular; outline: as §1
[4] = Inhibition of trypsin-like activity of proteasome at 10 uM by fluorogenic assay; format: subcellular
[5] = organism: Oryctolagus cuniculus; assay: Inhibition of rabbit 20S proteasome activity at 10 uM after 30 mins
Outline: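 Purified rabbit 20S proteasome (1.5 nM final) was preincubated with compound at 10 μM, or 0.1% DMSO vehicle, in 50 mM Tris-HCl pH 7.6 at room temperature for 30 min. Chymotrypsin-like activity was then read by fluorogenic assay before dialysis (t = 0) and normalized to the DMSO control.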

[6] = organism: Oryctolagus cuniculus; assay: Irreversible inhibition of rabbit 20S proteasome activity at 10 uM after 30 mins measured after 4 hrs of dialysis
Outline: (§2)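 Compound at 10 μM or 0.1% DMSO was preincubated with 1.5 nM rabbit 20S proteasome in 50 mM Tris-HCl pH 7.6 for 30 min at room temperature. Mixtures were dialysed (3500 MWCO) against the same buffer at 4 °C and sampled at 0, 0.5, 1, 4, 8 and 18 h. CT-L activity was normalized to DMSO control.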

[7] = Inhibition of postglutamylpeptidase hydrolysis-like activity of proteasome by fluorogenic assay; format: subcellular
[8] = Inhibition of chymotrypsin-like activity of proteasome in human MDA-MB-231 cells after 48 hrs
Outline: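 MDA-MB-231 cells exposed to a range of concentrations or DMSO vehicle for 48 h, then lysed (Tris pH 8.0, EDTA, NaCl, 0.5% NP-40). CT-L activity was measured fluorogenically using 5 μg lysate; IC50 derived.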

[9] = organism: Oryctolagus cuniculus; assay: Irreversible inhibition of rabbit 20S proteasome activity at 10 uM after 30 mins measured after 0.5 to 18 hrs of dialysis; outline: as §2
[10] = Inhibition of chymotrypsin-like activity of proteasome in human MDA-MB-468 cells after 48 hrs
Outline: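 MDA-MB-468 cells grown in DMEM with 10% FCS, penicillin/streptomycin, at 37 °C in 5% CO2. They were exposed to a range of concentrations or DMSO vehicle for 48 h, lysed in Tris pH 8.0/EDTA/NaCl/0.5% NP-40 for 30 min at 4 °C, and spun at 12000g. CT-L activity was read fluorogenically on 5 μg lysate, with lysate replacing purified proteasome.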

[11] = tested on: MDA-MB-468; assay: Antiproliferative activity against human MDA-MB-468 cells after 11 hrs by MTT assay; format: functional, cell-based; settings: MDA-MB-468, 11 h
Outline: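 MDA-MB-468 human breast cancer cells grown in DMEM with 10% FCS and penicillin/streptomycin at 37 °C, 5% CO₂. Cells plated, attached overnight, then exposed to varying compound concentrations or vehicle (DMSO) for 11 h.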

[12] = Inhibition of chymotrypsin-like activity of proteasome in human MDA-MB-468 cells after 11 hrs by fluorogenic assay in whole cell extracts; settings: MDA-MB-468, 11 h
[13] = tested on: MDA-MB-468; assay: Inhibition of chymotrypsin-like activity of proteasome in human MDA-MB-468 cells assessed as accumulation of ubiquitinated cellular proteins after 11 hrs by Western blotting
Outline: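 MDA-MB-468 cells (DMEM, 10% FCS, 37 °C, 5% CO2) given varying concentrations or DMSO for 11 h, then lysed in NP-40 buffer. Lysate (30 μg) was run on SDS-PAGE, transferred to nitrocellulose, probed with anti-ubiquitin, and detected by ECL.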

Structure (SMILES)	IC50 [1]	IC50 [2]	inhibition [3]	also measured
O=C(O)CS(=O)(=O)c1cc(NS(=O)(=O)c2cccs2)c2ccccc2c1O	> 100 µM	–	–	–
O=S(=O)(Nc1cc(Sc2nnn[nH]2)c(O)c2ccccc12)c1ccc(-c2ccc(F)cc2)cc1	0.23 µM	2 µM	> 70%	–
O=S(=O)(Nc1cc(Sc2nnn[nH]2)c(O)c2ccccc12)c1ccc(-c2ccccn2)s1	0.48 µM	1.55 µM	> 70%	–
O=S(=O)(Nc1cc(Sc2ncn[nH]2)c(O)c2ccccc12)c1ccn(S(=O)(=O)c2ccccc2)c1	1.61 µM	–	> 70%	inhibition [4]: < 70%
O=S(=O)(Nc1cc(Sc2ncn[nH]2)c(O)c2ccccc12)c1ccc(C2CCCCC2)cc1	0.3 µM	7 µM	> 70%	–
CCOC(=O)CSc1cc(NS(=O)(=O)c2cccs2)c2ccccc2c1O	> 10 µM	–	–	–
O=S(=O)(Nc1cc(Sc2ncn[nH]2)c(O)c2ccccc12)c1ccc2ccccc2c1	0.3 µM	2 µM	> 70%	–
O=S(=O)(Nc1cc(Cl)c(O)c2ccccc12)c1cccs1	> 30 µM	–	–	–
O=S(=O)(Nc1cc(Sc2nnn[nH]2)c(O)c2ccccc12)c1ccc(C2CCCCC2)cc1	0.23 µM	1.85 µM	> 70%	–
O=S(=O)(Nc1cc(Sc2nnn[nH]2)c(O)c2ccccc12)c1ccc(Cl)cc1	0.57 µM	0.75 µM	> 70%	–
CC(C)C[C@H](NC(=O)[C@H](Cc1ccccc1)NC(=O)c1cnccn1)B(O)O	–	–	–	inhibition [5]: 87%; inhibition [6]: inactive
O=S(=O)(Nc1cc(Sc2nnn[nH]2)c(O)c2ccccc12)c1ccc(Oc2ccccc2)cc1	0.22 µM	1.3 µM	> 70%	–
CNC(=O)CCSc1cc(NS(=O)(=O)c2cccs2)c2ccccc2c1O	> 5 µM	–	–	–
O=C(O)COc1cc(NS(=O)(=O)c2cccs2)c2ccccc2c1O	> 100 µM	–	–	–
O=S(=O)(Nc1cc(Sc2nnn[nH]2)c(O)c2ccccc12)c1cccs1	0.51 µM	0.2 µM	> 70%	–
O=S(=O)(Nc1cc(Sc2ncn[nH]2)c(O)c2ccccc12)c1cccs1	–	–	> 70%	inhibition [4]: < 70%
O=S(=O)(Nc1cc(Sc2nnn[nH]2)c(O)c2ccccc12)c1ccc(Cl)s1	0.63 µM	1.1 µM	> 70%	–
CN(C)C(=O)CCSc1cc(NS(=O)(=O)c2cccs2)c2ccccc2c1O	> 5 µM	–	–	–
O=S(=O)(Nc1ccc(O)c2ccccc12)c1cccs1	> 30 µM	–	–	–
Cn1nnnc1Sc1cc(NS(=O)(=O)c2cccs2)c2ccccc2c1O	4.2 µM	–	> 70%	inhibition [4]: < 70%
O=C(O)CCSc1cc(NS(=O)(=O)c2cccs2)c2ccccc2c1O	5.7 µM	–	–	–
O=S(=O)(Nc1cc(Sc2nnn[nH]2)c(O)c2ccccc12)c1ccc(Cl)c(Cl)c1	0.54 µM	0.57 µM	> 70%	–

Structure (SMILES)	IC50 [1]	IC50 [2]	inhibition [3]	also measured
O=C(O)CSc1cc(NS(=O)(=O)c2cccs2)c2ccccc2c1O	3 µM	–	> 70%	IC50 [7]: 8.1 µM; inhibition [4]: < 70%; inhibition [5]: 68%; IC50 [8]: 3.54 µM; inhibition [9]: Active; IC50 [10]: 7.22 µM
O=S(=O)(Nc1cc(Sc2ncn[nH]2)c(O)c2ccccc12)c1ccc(-c2ccc(C(F)(F)F)cc2)cc1	2.47 µM	7.2 µM	> 70%	–
O=S(=O)(Nc1cc(Sc2nnn[nH]2)c(O)c2ccccc12)c1ccc(-c2ccccc2)cc1	0.22 µM	4.8 µM	> 70%	–
CCSc1cc(NS(=O)(=O)c2cccs2)c2ccccc2c1O	> 5 µM	–	–	–
COc1ccc(-c2ccc(S(=O)(=O)Nc3cc(Sc4nnn[nH]4)c(O)c4ccccc34)cc2)cc1	0.4 µM	2.8 µM	> 70%	–
O=S(=O)(Nc1cc(Sc2nnn[nH]2)c(O)c2ccccc12)c1ccccc1	0.6 µM	1.38 µM	> 70%	–
O=S(=O)(Nc1cc(Sc2nnn[nH]2)c(O)c2ccccc12)c1ccc(-c2ccc(C(F)(F)F)cc2)cc1	0.88 µM	1.14 µM	> 70%	IC50 [11]: 17 µM; IC50 [12]: 15.6 µM; inhibition [5]: 73%; IC50 [8]: 0.44 µM; inhibition [9]: Active; inhibition [13]: Dose-dependent effect; IC50 [10]: 1.01 µM
O=S(=O)(Nc1cc(Sc2ncn[nH]2)c(O)c2ccccc12)c1ccc(S(=O)(=O)c2ccccc2)s1	1.97 µM	–	> 70%	inhibition [4]: < 70%
O=S(=O)(Nc1cc(Sc2ncn[nH]2)c(O)c2ccccc12)c1ccc(-c2ccc(F)cc2)cc1	0.18 µM	2.37 µM	> 70%	–
O=S(=O)(Nc1cc(Sc2ncn[nH]2)c(O)c2ccccc12)c1ccc(-c2ccccc2)s1	0.73 µM	2.35 µM	> 70%	–
O=S(=O)(Nc1cc(Sc2ncn[nH]2)c(O)c2ccccc12)c1cccc2ccccc12	0.65 µM	–	> 70%	inhibition [4]: < 70%
CCCCCc1ccc(S(=O)(=O)Nc2cc(Sc3nnn[nH]3)c(O)c3ccccc23)cc1	0.47 µM	1.45 µM	> 70%	–
O=S(=O)(Nc1cc(Sc2ncn[nH]2)c(O)c2ccccc12)c1ccc(-c2ccccc2)cc1	0.28 µM	4.22 µM	> 70%	–
O=S(=O)(Nc1cc(Sc2ncn[nH]2)c(O)c2ccccc12)c1ccc(Oc2ccccc2)cc1	0.15 µM	4.2 µM	> 70%	–
O=S(=O)(Nc1cc(Br)c(O)c2ccccc12)c1cccs1	> 30 µM	–	–	–
O=S(=O)(Nc1cc(Sc2nnn[nH]2)c(O)c2ccccc12)c1ccc2ccccc2c1	0.4 µM	1.35 µM	> 70%	–
O=S(=O)(Nc1cc(Sc2nnn[nH]2)c(O)c2ccccc12)c1ccc(-c2ccccc2)s1	0.23 µM	0.55 µM	> 70%	–
CCOc1cc(NS(=O)(=O)c2cccs2)c2ccccc2c1O	> 5 µM	–	–	–
O=S(=O)(Nc1cc(SCCO)c(O)c2ccccc12)c1cccs1	> 5 µM	–	–	–
O=C(O)CSc1ccc(NS(=O)(=O)c2cccs2)c2ccccc12	> 100 µM	–	–	–
O=S(=O)(Nc1cc(I)c(O)c2ccccc12)c1cccs1	> 30 µM	–	–	–
O=C(O)c1ccccc1Sc1cc(NS(=O)(=O)c2cccs2)c2ccccc2c1O	4.05 µM	–	> 70%	inhibition [4]: < 70%

Reference: ChEMBL document CHEMBL2029346, “Discovery and synthesis of hydronaphthoquinones as novel proteasome inhibitors” (J Med Chem, 2012)
